Assay results reported in ChEMBL document CHEMBL1153905, “Functionalized 3-benzylidene-indolin-2-ones: inducers of NAD(P)H-quinone oxidoreductase 1 (NQO1) with antiproliferative activity” (Bioorg Med Chem, 2009).

Assays:
[1] = Cytotoxicity against mouse Hepa-1c1c7 cells after 48 hrs by MTT assay; assay type: cell-based; settings: hepa-1c1c7, 48 h
How it was run: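 Murine hepatoma cells in α-MEM with 10% heat- and charcoal-treated fetal calf serum, passages 6–17; MTT read-out as for the cancer lines but with 48 h compound exposure. Highest concentration tested 25 µM. IC50 from survival-versus-concentration curve; mean and SD, n = 3.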

CYP1A1 [2] = target: T1, CYP1A1 (Mus musculus, UniProt P00184); assay: Induction of CYP1A1 activity in mouse Hepa-1c1c7 cells assessed as induction ratio at 5 nM after 48 hrs by EROD assay relative to control; assay type: ADME, cell-based
T1 sequence (P00184 whole entry): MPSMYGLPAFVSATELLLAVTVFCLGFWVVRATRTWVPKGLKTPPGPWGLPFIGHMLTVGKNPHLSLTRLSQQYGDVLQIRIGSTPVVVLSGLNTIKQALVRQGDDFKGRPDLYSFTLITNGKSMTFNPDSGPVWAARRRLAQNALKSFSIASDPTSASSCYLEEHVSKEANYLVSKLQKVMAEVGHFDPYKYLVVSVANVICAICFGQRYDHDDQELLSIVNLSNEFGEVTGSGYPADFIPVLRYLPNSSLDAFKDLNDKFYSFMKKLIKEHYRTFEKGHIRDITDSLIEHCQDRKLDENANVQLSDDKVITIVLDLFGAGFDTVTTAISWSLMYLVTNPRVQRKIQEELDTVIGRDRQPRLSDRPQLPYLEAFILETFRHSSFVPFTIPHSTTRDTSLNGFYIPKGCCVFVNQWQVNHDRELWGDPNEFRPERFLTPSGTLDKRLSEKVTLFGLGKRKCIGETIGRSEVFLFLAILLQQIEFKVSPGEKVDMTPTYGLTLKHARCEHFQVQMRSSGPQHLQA
How it was run: (§1)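 Hepa1c1c7 cells were seeded at 10,000 per well and grown 24 h. They were then exposed 48 h to compound (final DMSO 0.5% v/v) at about 4 × the NQO1 CD. After a PBS wash, cells got 5 µM 7-ethoxyresorufin plus 2 mM salicylamide in medium, 37 °C, 40 min. Resorufin was read at ex 530/em 590 nm, corrected for compound fluorescence. Ratio = (F treated − blank)/(F DMSO control − blank); mean ± SD, n = 3.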

[3] = target: NAD(P)H dehydrogenase [quinone] 1 (Mus musculus) (UniProt Q64669); assay: Induction of NQO1 activity in mouse Hepa-1c1c7 cells assessed as induction ratio at 5 nM after 48 hrs by MTT assay relative to control; assay type: cell-based
How it was run: (§2)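 Hepa1c1c7 cells, 10,000 per well, 24 h, were then treated 48 h (DMSO ≤0.5%). Digitonin/EDTA lysates were assayed for menadione-dependent MTT-formazan formation using a G6P/G6PDH NADPH-generating mix with FAD at pH 7.4. The reaction ran 5 min, was stopped with dicoumarol, and read at A590. Degree of induction = (A test − blank)/(A control − blank). Ratios were read off the induction–concentration plot at the EROD test concentration.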

[4] = Ratio of induction of NQO1 activity to induction of CYP1 activity in mouse Hepa-1c1c7 cells at 5 nM after 48 hrs
CYP1A1 [5] = target: T1, CYP1A1; assay: Induction of CYP1A1 activity in mouse Hepa-1c1c7 cells assessed as induction ratio at 0.1 uM after 48 hrs by EROD assay relative to control; assay type: ADME, cell-based
How it was run: (§3)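 About 10,000 Hepa1c1c7 cells/well cultured 24 h, then compound (0.5% DMSO final) for 48 h, at roughly 4 × the concentration doubling NQO1 activity. After PBS wash, cells given 5 µM 7-ethoxyresorufin plus 2 mM salicylamide, 37 °C, 40 min; resorufin fluorescence ex 530/em 590 nm, corrected for compound fluorescence. Ratio = (treated − blank)/(DMSO control − blank); mean ± SD, n = 3.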

[6] = target: NAD(P)H dehydrogenase [quinone] 1 (Mus musculus) (UniProt Q64669); assay: Induction of NQO1 activity in mouse Hepa-1c1c7 cells assessed as induction ratio at 0.1 uM after 48 hrs by MTT assay relative to control; assay type: cell-based; how it was run: as §2
CYP1A1 [7] = target: T1, CYP1A1; assay: Induction of CYP1A1 activity in mouse Hepa-1c1c7 cells assessed as induction ratio at 10 uM after 48 hrs by EROD assay relative to control; assay type: ADME, cell-based; how it was run: as §3
[8] = target: NAD(P)H dehydrogenase [quinone] 1 (Mus musculus) (UniProt Q64669); assay: Induction of NQO1 activity in mouse Hepa-1c1c7 cells assessed as induction ratio at 10 uM after 48 hrs by MTT assay relative to control; assay type: cell-based; how it was run: as §2
CYP1A1 [9] = target: T1, CYP1A1; assay: Induction of CYP1A1 activity in mouse Hepa-1c1c7 cells assessed as induction ratio at 7.5 uM after 48 hrs by EROD assay relative to control; assay type: ADME, cell-based; how it was run: as §1
HCT-116 [10] = assay: Antiproliferative activity against human HCT116 cells after 72 hrs by MTT assay; assay type: functional, cell-based; settings: HCT-116, 72 h
How it was run: (§4)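 Cells seeded at 10,000 (MCF7), 4000 (HCT116) or 5000 (CCL186) per well and grown 24 h; MCF7 and CCL186 in EMEM with pyruvate, glutamine, 10% FBS; HCT116 in McCoy's 5A with 10% FBS. Compounds from DMSO stocks (≤1% DMSO final), 72 h exposure; MTT 0.5 mg/ml for 3 h, formazan in DMSO read at 590 nm. IC50 from sigmoidal survival curve, three separate occasions.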

MCF7 [11] = assay: Antiproliferative activity against human MCF7 cells after 72 hrs by MTT assay; assay type: functional, cell-based; settings: MCF7, 72 h; how it was run: as §4
[12] = Antiproliferative activity against human CCL186 cells after 72 hrs by MTT assay; assay type: cell-based; settings: CCL186, 72 h; how it was run: as §4
MCF7 [13] = assay: Selectivity ratio of IC50 for human CCL186 cells to IC50 for human MCF7 cells
How it was run: (§5)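 MTT assay. MCF7 and CCL186 cells were grown in EMEM/10% FBS, HCT116 in McCoy's 5A/10% FBS. Seeding was 10,000 (MCF7), 4000 (HCT116) and 5000 (CCL186) cells per well, 24 h. Compound exposure was 72 h, DMSO ≤1% final. MTT 0.5 mg/ml for 3 h, formazan dissolved in DMSO, A590. IC50 came from sigmoidal survival curves, with 3 separate occasions per concentration. Ratio = IC50 CCL186 / IC50 of the cancer line.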

[14] = Selectivity ratio of IC50 for human CCL186 cells to IC50 for human HCT116 cells; assay type: ADME, cell-based, HCT-116; settings: CCL186 cells and HCT116 cells, read-out: Ratio IC50; how it was run: as §5
HCT-116 [15] = assay: Cell cycle arrest in human HCT116 cells released from G1 block assessed as accumulation at sub G1 phase at 15 uM after 24 hrs by flow cytometry; assay type: functional
HCT-116 [16] = assay: Cell cycle arrest in human HCT116 cells released from G2 block assessed as accumulation at sub G1 phase at 15 uM after 24 hrs by flow cytometry; assay type: functional
HCT-116 [17] = assay: Cell cycle arrest in human HCT116 cells released from G1 block assessed as accumulation at G1 phase at 15 uM after 24 hrs by flow cytometry; assay type: functional
HCT-116 [18] = assay: Cell cycle arrest in human HCT116 cells released from G2 block assessed as accumulation at G1 phase at 15 uM after 24 hrs by flow cytometry; assay type: functional
HCT-116 [19] = assay: Cell cycle arrest in human HCT116 cells released from G1 block assessed as accumulation at S phase at 15 uM after 24 hrs by flow cytometry; assay type: functional
HCT-116 [20] = assay: Cell cycle arrest in human HCT116 cells released from G2 block assessed as accumulation at S phase at 15 uM after 24 hrs by flow cytometry; assay type: functional
HCT-116 [21] = assay: Cell cycle arrest in human HCT116 cells released from G1 block assessed as accumulation at G2/M phase at 15 uM after 24 hrs by flow cytometry; assay type: functional
HCT-116 [22] = assay: Cell cycle arrest in human HCT116 cells released from G2 block assessed as accumulation at G2/M phase at 15 uM after 24 hrs by flow cytometry; assay type: functional
[23] = target: NAD(P)H dehydrogenase [quinone] 1 (Mus musculus) (UniProt Q64669); assay: Induction of NQO1 activity in mouse Hepa-1c1c7 cells assessed as induction ratio at 7.5 uM after 48 hrs by MTT assay relative to control; assay type: cell-based; how it was run: as §2
[24] = target: NAD(P)H dehydrogenase [quinone] 1 (Mus musculus) (UniProt Q64669); assay: Induction of NQO1 activity in mouse Hepa-1c1c7 cells assessed as induction ratio at 1 uM after 48 hrs by MTT assay relative to control; assay type: cell-based; how it was run: as §2
CYP1A1 [25] = target: T1, CYP1A1; assay: Induction of CYP1A1 activity in mouse Hepa-1c1c7 cells assessed as induction ratio at 1 uM after 48 hrs by EROD assay relative to control; assay type: ADME, cell-based; how it was run: as §3

NAD(P)H dehydrogenase [quinone] 1 (Mus musculus), sequence (Q64669 whole entry): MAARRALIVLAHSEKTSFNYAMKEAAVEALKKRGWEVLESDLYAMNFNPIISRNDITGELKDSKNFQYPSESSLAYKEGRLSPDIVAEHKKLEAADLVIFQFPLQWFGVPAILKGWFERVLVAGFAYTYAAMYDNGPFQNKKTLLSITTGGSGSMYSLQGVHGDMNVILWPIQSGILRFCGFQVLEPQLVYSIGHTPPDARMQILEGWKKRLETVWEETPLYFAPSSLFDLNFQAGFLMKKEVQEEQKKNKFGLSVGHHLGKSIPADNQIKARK

O=C1Nc2ccccc2/C1=C1\C(=O)Nc2cc(F)ccc21
IC50 [1]: > 25 µM | fold induction at 48 h, 0.005 µM (CYP1A1 [2]): 2.75 | Ratio [3]: 2.56 | Ratio [4]: 0.93

O=C1Nc2ccccc2/C1=C\c1cccc(C(F)(F)F)c1
fold induction at 48 h, 0.1 µM (CYP1A1 [5]): 1.4 | IC50 [1]: 3.9 µM | Ratio [6]: 3.85

COc1cccc(/C=C2/C(=O)Nc3cc(Cl)ccc32)c1
fold induction at 48 h, 0.1 µM (CYP1A1 [5]): 1.51 | IC50 [1]: > 25 µM | Ratio [6]: 2.56

O=C1Nc2ccccc2/C1=C\c1ccccn1
fold induction at 48 h, 10 µM (CYP1A1 [7]): 1.08 | IC50 [1]: 19.9 µM | Ratio [8]: 3.92

O=C1Nc2ccccc2/C1=C\c1ccc(C(F)(F)F)cc1
fold induction at 48 h, 0.1 µM (CYP1A1 [5]): 1.22 | IC50 [1]: 12 µM | Ratio [6]: 2.74

O=C1Nc2cc(C(F)(F)F)ccc2/C1=C1\C(=O)Nc2ccc(F)cc21
IC50 [1]: > 25 µM | fold induction at 48 h, 0.005 µM (CYP1A1 [2]): 3.72 | Ratio [3]: 3.09 | Ratio [4]: 0.83

O=C1Nc2ccccc2/C1=C\c1cccc(Oc2ccccc2)c1
fold induction at 48 h, 7.5 µM (CYP1A1 [9]): 1.08 | IC50 (HCT-116 [10]): 3.7 µM | IC50 (MCF7 [11]): 8.2 µM | IC50 [12]: 12.7 µM | Ratio IC50 (MCF7 [13]): 3.4 | selectivity ratio [14]: 1.5 | Activity (HCT-116 [15]): 3.62% | Activity (HCT-116 [16]): 2.16% | Activity (HCT-116 [17]): 55.93% | Activity (HCT-116 [18]): 63.51% | Activity (HCT-116 [19]): 21.83% | Activity (HCT-116 [20]): 13.1% | Activity (HCT-116 [21]): 18.98% | Activity (HCT-116 [22]): 21.09% | IC50 [1]: 10.8 µM | Ratio [23]: 3.34

COc1ccc2c(c1)NC(=O)/C2=C/c1ccc(OC)c(O)c1
IC50 (HCT-116 [10]): 3.7 µM | IC50 (MCF7 [11]): 7.8 µM | IC50 [12]: 11.3 µM | Ratio IC50 (MCF7 [13]): 3.1 | selectivity ratio [14]: 1.4 | Activity (HCT-116 [15]): 5.26% | Activity (HCT-116 [16]): 15.54% | Activity (HCT-116 [17]): 17.49% | Activity (HCT-116 [18]): 26.01% | Activity (HCT-116 [19]): 21.13% | Activity (HCT-116 [20]): 15.36% | Activity (HCT-116 [21]): 56.49% | Activity (HCT-116 [22]): 43.57% | IC50 [1]: 9.8 µM | Ratio [24]: 4.34 | fold induction at 48 h, 1 µM (CYP1A1 [25]): 1.05
